For test [1], the system named is RPMI-8226. Kind of test: Inhibition of cell growth in drug resistant 8226 myeloma cell line. The test is classed as functional, cell-based. To be noted: Homo sapiens.
In test [2] the test system is RPMI-8226. Briefly: Inhibition of cell growth in drug sensitive 8226 myeloma cell line. The class given is functional, cell-based. As to conditions: Homo sapiens.
For another test, the system named is A549. Kind of test: Inhibition of cell growth in (A-549) lung cell line. The test is classed as functional, cell-based. To be noted: Homo sapiens.
The next test has as its system A-375. Briefly: Inhibition of cell growth in (A375) melan cell line. The test is classed as functional, cell-based. As to conditions: Homo sapiens.
For test [3], the system named is MCF7. Kind of test: Cytotoxicity was measured as 50% inhibition of cell growth in drug sensitive MCF-7 breast cell line. To be noted: Homo sapiens. The test is classed as functional, cell-based, Mus musculus.
Test [4] has as its system L1210. Kind of test: Inhibition of cell growth in (L1210 leukemia) MDR cells determined by MTT assay. As to conditions: Mus musculus. The class given is functional, cell-based. A general note: Formazan colour is commonly taken as a measure of viable cells.
Test [5] concerns MCF7. Briefly: Inhibition of cell growth in (MCF7 breast) dox cell line. The class given is functional, cell-based. To be noted: Homo sapiens.
For test [6], the system named is MCF7. Briefly: Inhibition of cell growth in (MCF7 breast) mitox cell line. To be noted: Homo sapiens. The test is classed as functional, cell-based.
Test [7] relates to WiDr. Briefly: Inhibition of cell growth in drug resistant WiDr colon cell line. The test is classed as functional, cell-based. As to conditions: Homo sapiens.
Test [8] relates to WiDr. Briefly: Inhibition of cell growth in drug sensitive WiDr colon cell line. The test is classed as functional, cell-based. To be noted: Homo sapiens.
In test [9] the test system is L1210. Briefly: Cytotoxicity was measured as 50% inhibition of cell growth in drug sensitive L1210 leukemia cell line and is determined by MTT assay. The class given is functional, cell-based, Homo sapiens. To be noted: Mus musculus.
The test system of test [10] is L1210. Kind of test: Inhibition of cell growth in drug sensitive L1210 leukemia cell line determined by MTT assay. The test is classed as functional, cell-based. As to conditions: Mus musculus.
In test [11] the test system is MCF7. Briefly: Inhibition of cell growth in drug sensitive MCF-7 breast cell line. The class given is functional, cell-based. To be noted: Homo sapiens.
For a further test, the system named is OVCAR-3. Kind of test: Inhibition of cell growth in (OVCAR-3) ovarian cell line. The test is classed as functional, cell-based. To be noted: Homo sapiens.
A short description of test [12]: Number of colony forming cells of human gynecologic tumor showing sensitivity among the 4 colony forming cells tested in vitro at compound concentration of 0.2 uM. The class given is functional. The essentials: (§1)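 Fresh human tumor specimens from patients at the Arizona Cancer Center, run in the human tumor cloning (colony-forming) assay by a standard protocol. Read-out was [3H]thymine uptake by tumor-colony-forming cells.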

A short description of test [13]: Number of colony forming cells of human gynecologic tumor showing sensitivity among the 4 colony forming cells tested in vitro at compound concentration of 2.0 uM. The class given is functional. Summed up:
as §1

Test [14] in a line: Number of colony forming cells of human gynecologic tumor showing sensitivity among the 4 colony forming cells tested in vitro at compound concentration of 20 uM. The class given is functional. The essentials: as §1
Test [15] can be described thus: Number of colony forming cells of human lung tumor showing sensitivity among the 2 colony forming cells tested in vitro at compound concentration of 20 uM. The class given is functional. The essentials:
as §1

Test [16] can be described thus: Number of colony forming cells of human ovary tumor showing sensitivity among the 10 colony forming cells tested in vitro at compound concentration of 0.2 uM. The class given is functional, Female gonad. Summed up: as §1
Test [17] in a line: Number of colony forming cells of human ovary tumor showing sensitivity among the 10 colony forming cells tested in vitro at compound concentration of 20 uM. The class given is functional, Female gonad. Summed up: as §1
The nature of test [18]: Number of colony forming cells of human lung tumor showing sensitivity among the 2 colony forming cells tested in vitro at compound concentration of 0.2 uM. The class given is functional. The essentials:
as §1

The nature of test [19]: Number of colony forming cells of human sarcoma tumor showing sensitivity among the 2 colony forming cells tested in vitro at compound concentration of 0.2 uM. The test is classed as functional. Summed up: (§2)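 Fresh human tumor specimens, obtained from patients at the Arizona Cancer Center, were tested as tumor-colony-forming cells in the human tumor cloning assay. Sensitivity was scored as a 50% or greater decrease in […] uptake by treated colony-forming cells relative to untreated control colony-forming cells. The value is the count of sensitive specimens among those tested.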

The nature of test [20]: Number of colony forming cells of human sarcoma tumor showing sensitivity among the 8 colony forming cells tested in vitro at compound concentration of 2.0 uM. The class given is functional. The essentials:
as §2

A short description of test [21]: Number of colony forming cells of human sarcoma tumor showing sensitivity among the 8 colony forming cells tested in vitro at compound concentration of 20 uM. The test is classed as functional. The essentials: as §2
Test [22] is described as follows: Number of colony forming cells of human melanoma tumor showing sensitivity among the 10 colony forming cells tested in vitro at compound concentration of 20 uM. The class given is functional. Summed up: as §1
Test [23] in a line: Number of colony forming cells of human melanoma tumor showing sensitivity among the 5 colony forming cells tested in vitro at compound concentration of 0.2 uM. The test is classed as functional. The essentials:
as §1

Test [24] concerns Breast carcinoma cell. Kind of test: Number of colony forming cells of human breast tumor showing sensitivity among the 4 colony forming cells tested in vitro at compound concentration of 20 uM. The class given is functional. The essentials:
as §1

Test [25] is described as follows: Number of colony forming cells of human stomach tumor showing sensitivity among the 1 colony forming cells tested in vitro at compound concentration of 2.0 uM. The test is classed as functional. The essentials: as §2
A short description of test [26]: Number of colony forming cells of human stomach tumor showing sensitivity among the 1 colony forming cells tested in vitro at compound concentration of 20 uM. The class given is functional. Summed up: as §2
Test [27] in a line: Number of colony forming cells of human myeloma tumor showing sensitivity among the 2 colony forming cells tested in vitro at compound concentration of 0.2 uM. The class given is functional. Summed up:
as §1

Test [28] in a line: Number of colony forming cells of human myeloma tumor showing sensitivity among the 2 colony forming cells tested in vitro at compound concentration of 2.0 uM. The test is classed as functional. The essentials: as §1
A short description of test [29]: Number of colony forming cells of human myeloma tumor showing sensitivity among the 2 colony forming cells tested in vitro at compound concentration of 20 uM. The test is classed as functional. The essentials: as §1
A short description of test [30]: Number of colony forming cells of human ovary tumor showing sensitivity among the 11 colony forming cells tested in vitro at compound concentration of 2.0 uM. The class given is functional, Female gonad. The essentials:
as §1

Test [31] is described as follows: Number of colony forming cells of human stomach tumor showing sensitivity among the 1 colony forming cells tested in vitro at compound concentration of 0.2 uM. The test is classed as functional. Summed up:
as §2

Test [32] has as its system Breast carcinoma cell. Kind of test: Number of colony forming cells of human breast tumor showing sensitivity among the 4 colony forming cells tested in vitro at compound concentration of 0.2 uM. The test is classed as functional. Summed up:
as §1

A short description of test [33]: Number of colony forming cells of human lung tumor showing sensitivity among the 2 colony forming cells tested in vitro at compound concentration of 2.0 uM. The test is classed as functional. The essentials: as §1
Test [34] in a line: Number of colony forming cells of human melanoma tumor showing sensitivity among the 10 colony forming cells tested in vitro at compound concentration of 2.0 uM. The class given is functional. The essentials:
as §1

In test [35] the test system is Breast carcinoma cell. Kind of test: Number of colony forming cells of human breast tumor showing sensitivity among the 4 colony forming cells tested in vitro at compound concentration of 2.0 uM. The class given is functional. Summed up: as §1

As to `CCOC(=O)CNC(=O)N1CC1C#N` (stereo not given), the IC50 was determined as 30 µM in the test on RPMI-8226 [1]; 25 µM in the test with RPMI-8226 [2]; 24 µM with A549; 51 µM with A-375; 15 µM in the test with MCF7 [3]; 13 µM with L1210 [4]. Besides, the IC50 in the test with MCF7 [5] came out at 17 µM; in the test with MCF7 [6], 11 µM; in the test on WiDr [7], 33 µM; in the test on WiDr [8], 31 µM; with L1210 [9] it was 13 µM.
As for `N#CC1CN1C(=O)NC1CCCCC1` (stereo not given), the IC50 is 98 µM in the test with RPMI-8226 [1]; 36 µM in the test with RPMI-8226 [2]; 10 µM with A549; 35 µM in the test on A-375; 16 µM with L1210 [4]; 7.4 µM with L1210 [10]. Further, the IC50 in the test with MCF7 [5] worked out at 8.9 µM; in the test on MCF7 [6] it was 9.8 µM; with MCF7 [11], 13 µM; in the test with OVCAR-3 it was 31 µM; in the test on WiDr [7] it was 12 µM; with WiDr [8] it was 2.4 µM.
Take `COC(=O)c1ccccc1NC(=O)N1CC1C#N` (stereo not given): the IC50 in the test on RPMI-8226 [1] was greater than 39 µM; in the test with RPMI-8226 [2], greater than 39 µM; in the test on A549, greater than 41 µM; in the test on A-375 it was greater than 39 µM; in the test on L1210 [4], greater than 39 µM; in the test on L1210 [10], greater than 39 µM. For the same compound, the IC50 is greater than 16 µM in the test on MCF7 [5]; greater than 16 µM with MCF7 [6]; greater than 16 µM with MCF7 [11]; greater than 39 µM with OVCAR-3; greater than 41 µM with WiDr [7]; 40 µM in the test with WiDr [8].
For `N#CC1CN1C(=O)Nc1ccc(C(F)(F)F)cc1` (stereo not given), the IC50 is 7.8 µM in the test on RPMI-8226 [1]; 8.2 µM in the test on RPMI-8226 [2]; 4.3 µM in the test with A549; 11.8 µM in the test with A-375; 7.1 µM with L1210 [4]; 7.8 µM in the test with L1210 [10]. Also, the IC50 in the test on MCF7 [5] was 1.4 µM; with MCF7 [6] it was 1.3 µM; in the test with MCF7 [11], 1.5 µM; in the test on OVCAR-3, 5.9 µM; with WiDr [7], 5.8 µM; with WiDr [8], 1.3 µM.
With `N#CC1CN1C(=O)Nc1ccccc1` (stereo not given), the IC50 with RPMI-8226 [1] is 8 µM; in the test with RPMI-8226 [2], 5.3 µM; in the test with A549, 9 µM; in the test on A-375 it was 11 µM; in the test on L1210 [4], 11 µM; with L1210 [10], 1.2 µM. In addition, the IC50 in the test with MCF7 [5] amounted to 2.6 µM; with MCF7 [6] it was 4.3 µM; with MCF7 [11] it was 2.9 µM; with OVCAR-3, 6.8 µM; in the test with WiDr [7], 12 µM; with WiDr [8], 5 µM. Moreover, the Sensitivity in [12] amounted to 0; in test [13], 2; in [14], 3; in [15] it was 2; in [16], 3; in test [17], 10. For the same compound, the Sensitivity in test [18] was 0; in test [19], 2; in test [20] it was 4; in [21] it was 5; in test [22], 10; in [23], 3. The Sensitivity in the test on Breast carcinoma cell [24] is 3; in test [25], 1; in [26], 1; in test [27] it was 2; in [28], 2; in [29], 2. For the same compound, the Sensitivity in test [30] came to 10; in test [31], 1; with Breast carcinoma cell [32] it was 2; in test [33] it was 1; in test [34] it was 8; in the test on Breast carcinoma cell [35], 2.
Turning to `N#CC1CN1C(=O)Nc1ccc([N+](=O)[O-])cc1` (stereo not given), the IC50 in the test on RPMI-8226 [1] came out at 8.6 µM; in the test with RPMI-8226 [2] it was 9.1 µM; with A549, 3.9 µM; with A-375, 3.9 µM; with L1210 [4] it was 2.6 µM; with L1210 [10], 2.6 µM. Also, the IC50 came out at 3 µM in the test on MCF7 [5]; 3 µM in the test with MCF7 [6]; 3 µM in the test on MCF7 [11]; 6.5 µM in the test with OVCAR-3; 3.7 µM with WiDr [7]; 4.3 µM with WiDr [8].

Broadly, the IC50 is the concentration needed to halve the response being measured. A lower IC50 goes with inhibition by little substance.

Source of the values: ChEMBL document CHEMBL1132573, “Novel antitumor 2-cyanoaziridine-1-carboxamides” (J Med Chem, 1999).
